Consider 23 compounds from ChEMBL document CHEMBL1145839, “N-(3-acyloxy-2-benzylpropyl)-N'-[4-(methylsulfonylamino)benzyl]thiourea analogues: novel potent and high affinity antagonists and partial antagonists of the vanilloid receptor” (J Med Chem, 2003).

Test [1] addresses T1, Transient receptor potential cation channel subfamily V member 1 (Rattus norvegicus, UniProt O35433). Put plainly: Inhibition of capsaicin-induced [Ca2+] uptake by Rat Vanilloid receptor 1 (VR1) expressing CHO cells. It is filed as cell-based.
The target of test [2] is T1, Transient receptor potential cation channel subfamily V member 1. Put plainly: In vitro binding affinity towards Rat Vanilloid receptor 1 (VR1) by [3H]RTX displacement. In outline:
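Rat VR1 stably expressed in tet-off CHO cells; cells grown without antibiotic for 48 h, trypsin-harvested, pelleted and stored at -20 °C. About 5×10^5 cells incubated with 50-100 pM [3H]RTX plus competitor in DPBS (Ca2+/Mg2+) with 0.25 mg/mL BSA, 60 min at 37 °C. Nonspecific binding taken with 100 nM unlabeled RTX.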

Test [3] has the same target. Put plainly: (§1) In vitro [Ca2+] influx relative to capsaicin by Rat Vanilloid receptor (VR1) expressing CHO cells. It is filed as functional, cell-based.
Test [4] has as its target Transient receptor potential cation channel subfamily V member 1 (Rattus norvegicus) (UniProt O35433). Put plainly: Inhibition of capsaicin-induced [Ca2+] uptake by Rat Vanilloid receptor 1 (VR1) expressing CHO cells (ineffective). It is filed as functional, cell-based.
In test [5] the target is T1, Transient receptor potential cation channel subfamily V member 1. Put plainly: In vitro binding to Rat Vanilloid receptor 1 (VR1) expressing CHO cells compared to capsaicin. It is filed as cell-based. Put shortly:
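Tet-off CHO cells stably expressing rat VR1, induced by 48 h culture without tetracycline, harvested with trypsin/EDTA, pelleted and stored at -20 °C. About 5×10^5 cells per tube incubated 60 min at 37 °C with 50-100 pM [3H]RTX, a range of competitor concentrations and 0.25 mg/mL BSA in DPBS with Ca2+/Mg2+. Nonspecific binding measured with 100 nM unlabeled RTX. α-glycoprotein added after incubation, membranes pelleted, scintillation counting. Ki from Hill fit; at least three experiments.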

For test [6], the target named is Transient receptor potential cation channel subfamily V member 1 (Rattus norvegicus) (UniProt O35433). The description is as §1. It is filed as functional, cell-based. The conditions noted are these: concentration not given here.
Sequence of Transient receptor potential cation channel subfamily V member 1 (Rattus norvegicus) (O35433 whole entry): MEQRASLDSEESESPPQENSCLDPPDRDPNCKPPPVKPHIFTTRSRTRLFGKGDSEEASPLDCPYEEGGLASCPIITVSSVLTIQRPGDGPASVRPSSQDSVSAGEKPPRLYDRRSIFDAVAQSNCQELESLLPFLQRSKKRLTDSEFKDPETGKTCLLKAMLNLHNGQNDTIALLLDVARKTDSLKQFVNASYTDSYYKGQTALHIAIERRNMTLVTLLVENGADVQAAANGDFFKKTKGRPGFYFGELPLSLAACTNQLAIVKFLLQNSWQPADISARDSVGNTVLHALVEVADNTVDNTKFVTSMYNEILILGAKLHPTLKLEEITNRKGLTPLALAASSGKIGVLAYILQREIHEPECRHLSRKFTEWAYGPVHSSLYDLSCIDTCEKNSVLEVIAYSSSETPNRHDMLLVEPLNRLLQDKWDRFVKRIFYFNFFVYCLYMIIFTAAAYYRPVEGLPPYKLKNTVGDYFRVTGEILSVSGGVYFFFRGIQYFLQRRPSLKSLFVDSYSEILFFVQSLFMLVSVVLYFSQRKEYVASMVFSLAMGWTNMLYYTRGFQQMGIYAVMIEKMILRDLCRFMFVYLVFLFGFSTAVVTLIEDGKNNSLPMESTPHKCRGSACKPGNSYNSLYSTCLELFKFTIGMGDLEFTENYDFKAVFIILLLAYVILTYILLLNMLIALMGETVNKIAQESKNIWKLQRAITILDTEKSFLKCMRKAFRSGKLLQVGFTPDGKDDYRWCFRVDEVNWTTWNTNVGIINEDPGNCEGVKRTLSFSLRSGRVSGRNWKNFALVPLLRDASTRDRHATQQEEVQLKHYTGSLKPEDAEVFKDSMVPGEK
The target is the same in test [7]. Put plainly: Displacement of [3H]RTX binding to Rat Vanilloid receptor 1 (VR1) at 10 uM. A general note: Loss of bound radioactivity is the signal in a displacement assay; it reports binding, not function.
Test [8] shares this target. The settings on record: CHO.

Activity calls are given as the source filed them. No cut-off for these calls is given here.

T1 sequence (O35433 whole entry): as above

In general, Ki refers to the dissociation constant of the complex between target and ligand, obtained from inhibition or displacement. Consider `Cc1ccc(CC(CNC(=S)NCc2ccc(NS(C)(=O)=O)cc2)COC(=O)C(C)(C)C)cc1C` (stereo unspecified), for which the inhibition constant (Ki) was 67 nM in test [1] and 29.3 nM in test [2].
In general, EC50 refers to the midpoint of the concentration-response curve. Higher therefore signals lower potency in that assay. As for `Cc1ccc(CC(CNC(=S)NCc2ccc(NC(=O)C(C)C)cc2)COC(=O)C(C)(C)C)cc1C` (stereo unspecified), the EC50 in test [3] was 1140 nM. In test [2], the Ki stood at 2600 nM.
As to `CCS(=O)(=O)Nc1ccc(C/N=C(\S)NCC(COC(=O)C(C)(C)C)Cc2ccc(C)c(C)c2)cc1` (stereo unspecified), the Ki in test [1] is 309 nM; in test [2] it was 108 nM.
Compound `Cc1ccc(CC(CNC(=S)NCc2ccc(CNS(C)(=O)=O)cc2)COC(=O)C(C)(C)C)cc1C` (stereo unspecified) showed an EC50 in test [3] of 1700 nM. This compound also came in with a Ki in test [2] of 3000 nM.
Take `CC(=O)Nc1ccc(CNC(=S)NCC(COC(=O)C(C)(C)C)Cc2ccc(C)c(C)c2)cc1` (stereo unspecified): in test [3], the midpoint of the response, the EC50, lay at 450 nM. The same compound displayed a Ki in test [2] of 1700 nM.
For `CC(C)(C)c1ccc(CC(CNC(=S)NCc2ccc(NS(C)(=O)=O)cc2)COC(=O)c2ccccc2)cc1` (stereo unspecified), in that order: 2790 nM and 239 nM.
With `Cc1ccc(CC(CN/C(S)=N/Cc2ccc(NS(=O)(=O)c3ccccc3)cc2)COC(=O)C(C)(C)C)cc1C` (stereo unspecified), the NE entry in test [4] is “inactive”. This compound also yielded a Ki in test [2] of 2500 nM.
In test [5], `C=C(C)[C@]12C[C@@H](C)[C@@]34O[C@](Cc5ccccc5)(O[C@@H]1[C@@H]3C=C(COC(=O)Cc1ccc(O)c(OC)c1)C[C@]1(O)C(=O)C(C)=C[C@@H]41)O2` [RESINIFERATOXIN] registered a Ki of 0.13 nM. In other words, the sub-nanomolar range.
As a reminder, the inhibition is the percentage by which the read-out fell short of the control. Turning to `Cc1ccc(CC(CN/C(S)=N/Cc2ccc(NS(C)(=O)=O)cc2)COC(=O)C(C)(C)C)cc1C` (stereo unspecified), the inhibition in test [6] was 7%.
On to `COc1cc(CNC(=S)NCC(COC(=O)C(C)(C)C)Cc2ccc(C)c(C)c2)ccc1O` (stereo unspecified), for which the EC50 in test [3] came out at 1.97 nM. The NE result in test [4] was “inactive”.
Compound `Cc1ccc(CC(CN/C(S)=N/Cc2ccc(NS(C)(=O)=O)cc2)COC(=O)c2ccccc2)cc1C` (stereo unspecified) had an EC50 in test [3] of 1730 nM.
Consider `Cc1ccc(CC(CN/C(S)=N/Cc2ccc(NS(=O)(=O)C(C)C)cc2)COC(=O)C(C)(C)C)cc1C` (stereo unspecified), for which the EC50 in test [3] came to 790 nM. The compound further showed a Ki in test [2] of 227 nM.
For `COc1cc(CNC(=S)NCC(COC(=O)c2ccccc2)Cc2ccc(C)c(C)c2)ccc1NS(C)(=O)=O` (stereo unspecified), in that order: 166 nM and 148 nM.
`COc1cc(C/N=C(\S)NCC(COC(=O)C(C)(C)C)Cc2ccc(C)c(C)c2)ccc1NS(C)(=O)=O` (stereo unspecified) yielded an EC50 in test [3] of 22 nM. In test [2], this compound gave an inhibition constant Ki of 49 nM.
For the compound `CC(C)(C)C(=O)OCC(C/N=C(\S)NCc1ccc(NS(C)(=O)=O)cc1)Cc1ccc(C(C)(C)C)cc1` (stereo unspecified), the values for the Ki in test [1] and in test [2] were 86 nM and 64 nM, respectively.
As for `COc1cc(CNC(=S)NCC(COC(=O)C(C)(C)C)Cc2ccc(C(C)(C)C)cc2)ccc1O` (stereo unspecified), the EC50 in test [3] is 2.83 nM. Also, the NE entry in test [4] is “inactive”.
Consider `Cc1ccc(CC(CN/C(S)=N/Cc2ccc(NS(=O)(=O)C(F)(F)F)cc2)COC(=O)C(C)(C)C)cc1C` (stereo unspecified), for which the NE entry in test [4] was “inactive”. Also, in test [7], the inhibition is 15.5%.
With `CCCS(=O)(=O)Nc1ccc(C/N=C(\S)NCC(COC(=O)C(C)(C)C)Cc2ccc(C)c(C)c2)cc1` (stereo unspecified), the Ki in test [1] amounted to 940 nM; in test [2] it was 313 nM.
Consider `COc1cc(C/N=C(\S)NCC(COC(=O)c2ccccc2)Cc2ccc(C(C)(C)C)cc2)ccc1NS(C)(=O)=O` (stereo unspecified), for which a half-maximal response in test [3] (EC50) required 252 nM. This compound also came in with a Ki in test [2] of 77.2 nM.
In test [3], `Cc1ccc(CC(CN/C(S)=N/Cc2cccc(NS(C)(=O)=O)c2)COC(=O)C(C)(C)C)cc1C` (stereo unspecified) gave an EC50 of 990 nM. In addition, the Ki in test [2] is 355 nM.
With `Oc1cc2c(cc1O)CN(C(=S)NCCc1ccc(Cl)cc1)CCC2`, the NE result in test [8] is “inactive”.
In the case of `Cc1ccc(CC(CNC(=S)NCc2ccc(NS(C)(=O)=O)c(F)c2)COC(=O)C(C)(C)C)cc1C` (stereo unspecified), the Ki in test [1] came to 7.8 nM; in test [2] it was 54 nM.
For `COc1cc(CNC(=O)CCCC/C=C/C(C)C)ccc1O`, the NE entry in test [4] is “inactive”.
